According to ChEMBL document CHEMBL5724801, “EUbOPEN Chemogenomics Library - Multiplex” (2024):
“And” between values parts separate entries of the source, which are not always exact repeats. Equal values may be shown once.

What was measured:
U2OS = experiment: Multiplex assay against U2OS; format: toxicity, cell-based; details: human
Summary of the method: (§1)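 At seeding, live cells were stained with Hoechst33342, BioTracker Green Microtubule Cytoskeleton Dye, MitoTracker Red and Annexin V Alexa Fluor 680. After compound addition they were imaged on a CQ1 microscope at 37°C and 5% CO2, and CellPathfinder machine-learning gating sorted them into Hoechst high-intensity objects or normal cells, with normal cells further split into healthy, pyknosed or fragmented nuclei and pyknosed cells into mitotic or apoptotic. Tubulin, mitochondrial-mass and membrane-permeability phenotypes are given as per cents of cells with healthy nuclei.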

Fibroblast = experiment: Multiplex assay against human fibroblast; format: toxicity, cell-based; summary of the method: as §1
[1] = 24 h, 10 µM, compound concentration 10 uM
[2] = 48 h, 1 µM, compound concentration 1 uM
[3] = 48 h, 10 µM, compound concentration 10 uM
[4] = 12 h, 1 µM, compound concentration 1 uM
[5] = 12 h, 10 µM, compound concentration 10 uM
[6] = 24 h, 1 µM, compound concentration 1 uM

COc1cc2nc(N3CCN(C(=O)c4ccco4)CC3)nc(N)c2cc1OC.Cl [PRAZOSIN HYDROCHLORIDE]
Population Apoptotic (%) (U2OS; [1]): 78% and 85%
Population Fragmented Nuclei (%) (U2OS; [1]): 23% and 13%
Population Healthy Nuclei (%) (U2OS; [1]): 68% and 71%
Population Hoechst High Intensity Objects (%) (U2OS; [1]): 2% and 1%
Population Membrane Permeable-Phenotype (%) (U2OS; [1]): 8% and 7%
Population Mitochondria Different-Phenotype (%) (U2OS; [1]): 6% and 5%
Population Mitotic Cells (%) (U2OS; [1]): 21% and 14%
Population Normal (%) (U2OS; [1]): 97% and 98%
Population Pyknosed Nuclei (%) (U2OS; [1]): 7% and 15%
Population Tubulin-Different-Phenotype (%) (U2OS; [1]): 6% and 4%
Total Cell Count (U2OS; [1]): 244 and 138
Population Apoptotic (%) (U2OS; [2]): 94% and 100%
Population Fragmented Nuclei (%) (U2OS; [2]): 16% and 15%
Population Healthy Nuclei (%) (U2OS; [2]): 74% and 77%
Population Hoechst High Intensity Objects (%) (U2OS; [2]): 2% and 1%
Population Membrane Permeable-Phenotype (%) (U2OS; [2]): 6% and 7%
Population Mitochondria Different-Phenotype (%) (U2OS; [2]): 2% and 7%
Population Mitotic Cells (%) (U2OS; [2]): 5% and 0%
Population Normal (%) (U2OS; [2]): 97% and 98%
Population Pyknosed Nuclei (%) (U2OS; [2]): 9% and 7%
Population Tubulin-Different-Phenotype (%) (U2OS; [2]): 2% and 5%
Total Cell Count (U2OS; [2]): 388 and 266
Population Apoptotic (%) (U2OS; [3]): 96% and 94%
Population Fragmented Nuclei (%) (U2OS; [3]): 20% and 15%
Population Healthy Nuclei (%) (U2OS; [3]): 71% and 76%
Population Hoechst High Intensity Objects (%) (U2OS; [3]): 1% and 2%
Population Membrane Permeable-Phenotype (%) (U2OS; [3]): 5%
Population Mitochondria Different-Phenotype (%) (U2OS; [3]): 2% and 6%
Population Mitotic Cells (%) (U2OS; [3]): 3% and 5%
Population Normal (%) (U2OS; [3]): 98% and 97%
Population Pyknosed Nuclei (%) (U2OS; [3]): 8%
Population Tubulin-Different-Phenotype (%) (U2OS; [3]): 3%
Total Cell Count (U2OS; [3]): 341 and 208
Population Apoptotic (%) (Fibroblast; [4]): 38% and 49%
Population Fragmented Nuclei (%) (Fibroblast; [4]): 22% and 20%
Population Healthy Nuclei (%) (Fibroblast; [4]): 57% and 52%
Population Hoechst High Intensity Objects (%) (Fibroblast; [4]): 1% and 4%
Population Membrane Permeable-Phenotype (%) (Fibroblast; [4]): 1% and 5%
Population Mitochondria Different-Phenotype (%) (Fibroblast; [4]): 1% and 7%
Population Mitotic Cells (%) (Fibroblast; [4]): 61% and 50%
Population Normal (%) (Fibroblast; [4]): 98% and 95%
Population Pyknosed Nuclei (%) (Fibroblast; [4]): 19% and 27%
Population Tubulin-Different-Phenotype (%) (Fibroblast; [4]): 26% and 46%
Total Cell Count (Fibroblast; [4]): 174 and 194
Population Apoptotic (%) (Fibroblast; [5]): 44% and 31%
Population Fragmented Nuclei (%) (Fibroblast; [5]): 23% and 35%
Population Healthy Nuclei (%) (Fibroblast; [5]): 64% and 42%
Population Hoechst High Intensity Objects (%) (Fibroblast; [5]): 1% and 5%
Population Membrane Permeable-Phenotype (%) (Fibroblast; [5]): 0% and 9%
Population Mitochondria Different-Phenotype (%) (Fibroblast; [5]): 7% and 3%
Population Mitotic Cells (%) (Fibroblast; [5]): 56% and 68%
Population Normal (%) (Fibroblast; [5]): 98% and 94%
Population Pyknosed Nuclei (%) (Fibroblast; [5]): 12% and 21%
Population Tubulin-Different-Phenotype (%) (Fibroblast; [5]): 49% and 65%
Total Cell Count (Fibroblast; [5]): 198 and 155
Population Apoptotic (%) (Fibroblast; [6]): 50% and 45%
Population Fragmented Nuclei (%) (Fibroblast; [6]): 20%
Population Healthy Nuclei (%) (Fibroblast; [6]): 63% and 57%
Population Hoechst High Intensity Objects (%) (Fibroblast; [6]): 2% and 7%
Population Membrane Permeable-Phenotype (%) (Fibroblast; [6]): 0% and 12%
Population Mitochondria Different-Phenotype (%) (Fibroblast; [6]): 2% and 3%
Population Mitotic Cells (%) (Fibroblast; [6]): 50% and 54%
Population Normal (%) (Fibroblast; [6]): 97% and 92%
Population Pyknosed Nuclei (%) (Fibroblast; [6]): 15% and 21%
Population Tubulin-Different-Phenotype (%) (Fibroblast; [6]): 28% and 58%
Total Cell Count (Fibroblast; [6]): 181 and 185
Population Apoptotic (%) (Fibroblast; [1]): 46% and 61%
Population Fragmented Nuclei (%) (Fibroblast; [1]): 23% and 35%
Population Healthy Nuclei (%) (Fibroblast; [1]): 69% and 49%
Population Hoechst High Intensity Objects (%) (Fibroblast; [1]): 3% and 7%
Population Membrane Permeable-Phenotype (%) (Fibroblast; [1]): 0% and 10%
Population Mitochondria Different-Phenotype (%) (Fibroblast; [1]): 6% and 11%
Population Mitotic Cells (%) (Fibroblast; [1]): 53% and 38%
Population Normal (%) (Fibroblast; [1]): 96% and 92%
Population Pyknosed Nuclei (%) (Fibroblast; [1]): 6% and 15%
Population Tubulin-Different-Phenotype (%) (Fibroblast; [1]): 45% and 73%
Total Cell Count (Fibroblast; [1]): 201 and 152
Population Apoptotic (%) (Fibroblast; [2]): 52% and 66%
Population Fragmented Nuclei (%) (Fibroblast; [2]): 24% and 29%
Population Healthy Nuclei (%) (Fibroblast; [2]): 62% and 56%
Population Hoechst High Intensity Objects (%) (Fibroblast; [2]): 3%
Population Membrane Permeable-Phenotype (%) (Fibroblast; [2]): 0% and 8%
Population Mitochondria Different-Phenotype (%) (Fibroblast; [2]): 1% and 6%
Population Mitotic Cells (%) (Fibroblast; [2]): 47% and 33%
Population Normal (%) (Fibroblast; [2]): 96%
Population Pyknosed Nuclei (%) (Fibroblast; [2]): 13% and 14%
Population Tubulin-Different-Phenotype (%) (Fibroblast; [2]): 22% and 57%
Total Cell Count (Fibroblast; [2]): 182 and 197
Population Apoptotic (%) (Fibroblast; [3]): 66% and 46%
Population Fragmented Nuclei (%) (Fibroblast; [3]): 25% and 42%
Population Healthy Nuclei (%) (Fibroblast; [3]): 68% and 49%
Population Hoechst High Intensity Objects (%) (Fibroblast; [3]): 1% and 5%
Population Membrane Permeable-Phenotype (%) (Fibroblast; [3]): 0% and 5%
Population Mitochondria Different-Phenotype (%) (Fibroblast; [3]): 4% and 5%
Population Mitotic Cells (%) (Fibroblast; [3]): 33% and 53%
Population Normal (%) (Fibroblast; [3]): 98% and 94%
Population Pyknosed Nuclei (%) (Fibroblast; [3]): 6% and 8%
Population Tubulin-Different-Phenotype (%) (Fibroblast; [3]): 32% and 48%
Total Cell Count (Fibroblast; [3]): 201 and 170
